Measured values published in ChEMBL document CHEMBL1125291, “New 8-(trifluoromethyl)-substituted quinolones. The benefits of the 8-fluoro group with reduced phototoxic risk” (1992).
Values after ≈ are worked out from the molar mass of the structure shown.

Tests used:
[1] = tested on: Escherichia coli; test: In vivo efficacy in mouse protection test in Escherichia coli Vogel administered by subcutaneous injection.; type: functional; details: Escherichia coli, sc; read-out: PD50
Summary of the method: (§1)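 Acute lethal systemic infections in female Charles River CD-1 mice. A single dose was given at challenge, orally by gavage or by subcutaneous injection. PD50 (median protective dose, mg/kg) was determined.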

[2] = tested on: Klebsiella pneumoniae; test: Minimum inhibitory concentration (MIC) against gram negative bacteria Klebsiella pneumoniae MGH-2.; type: functional; details: Klebsiella pneumoniae; read-out: MIC
Summary of the method: (§2)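 MICs were determined by standard broth microtitration against 11 Gram-positive and Gram-negative organisms, in µg/mL. Values come from duplicate or triplicate experiments and are accurate to ±50%.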

[3] = tested on: Escherichia coli; test: Minimum inhibitory concentration (MIC) against gram negative bacteria Escherichia coli Vogel.; type: functional; details: Escherichia coli; read-out: MIC; summary of the method: as §2
[4] = tested on: Streptococcus pneumoniae; test: In vivo efficacy (orally) against Streptococcus pneumoniae SV-1 in mouse protection test; type: functional; details: Streptococcus pneumoniae, po; read-out: PD50; summary of the method: as §1
[5] = organism: Mus musculus; test: Number of mice which show positive phototoxic reaction in 5 mice; type: functional
[6] = tested on: Streptococcus pneumoniae; test: Minimum inhibitory concentration (MIC) against gram positive bacteria Streptococcus pneumoniae SV-1.; type: functional; details: Streptococcus pneumoniae; read-out: MIC; summary of the method: as §2
[7] = tested on: Streptococcus pyogenes; test: Minimum inhibitory concentration (MIC) against gram positive bacteria Streptococcus pyogenes C-203.; type: functional; details: Streptococcus pyogenes; read-out: MIC; summary of the method: as §2
[8] = tested on: Escherichia coli; test: Minimum inhibitory concentration (MIC) against gram negative bacteria Escherichia coli H-560.; type: functional; details: Escherichia coli; read-out: MIC; summary of the method: as §2
[9] = tested on: Escherichia coli; test: In vivo efficacy in mouse protection test in Escherichia coli Vogel dose administered orally by gavage.; type: functional; details: Escherichia coli, po; read-out: PD50; summary of the method: as §1
[10] = organism: Mus musculus; test: Dose required to induce phototoxic reaction in 50% of mice by probit method at different dosage forms.; type: functional
[11] = tested on: Enterobacter cloacae; test: Minimum inhibitory concentration (MIC) against gram negative bacteria Enterobacter cloacae MA-2646.; type: functional
[12] = tested on: Staphylococcus aureus; test: Minimum inhibitory concentration (MIC) against gram positive bacteria Staphylococcus aureus UC-76.; type: functional; details: Staphylococcus aureus; read-out: MIC; summary of the method: as §2
[13] = Minimum inhibitory concentration (MIC) against gram negative bacteria Prot. rettgeri M-1771.; type: functional, Providencia rettgeri; details: Providencia rettgeri; read-out: MIC; summary of the method: as §2
[14] = tested on: Streptococcus pneumoniae; test: In vivo efficacy (s.c.) against Streptococcus pneumoniae SV-1 in mouse protection test; type: functional; details: Streptococcus pneumoniae, sc; read-out: PD50; summary of the method: as §1
[15] = organism: Mus musculus; test: Dose which has no effect to induce phototoxic reaction in 50% of mice by probit method.; type: functional
[16] = organism: Mus musculus; test: Days of the first positive reaction in […] mice.; type: functional
Summary of the method: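 Phototoxic skin reaction test in depilated female CD-1 mice. A single oral dose (gavage) or subcutaneous dose was given, followed 1 h later by 3 h of UVA exposure (320–400 nm). The regimen was repeated for up to 4 consecutive days, with initial doses of 30, 100 and 300 mg/kg. PTD50 was derived by the probit method. The first day of positive reaction and the no-effect dose were taken from the raw data.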

[17] = tested on: Enterococcus faecalis; test: Minimum inhibitory concentration (MIC) against gram positive bacteria Streptococcus faecalis MGH-2.; type: functional; details: Enterococcus faecalis; read-out: MIC; summary of the method: as §2
[18] = tested on: Staphylococcus aureus; test: Minimum inhibitory concentration (MIC) against gram positive bacteria Staphylococcus aureus H-228.; type: functional; details: Staphylococcus aureus; read-out: MIC; summary of the method: as §2
[19] = tested on: Pseudomonas aeruginosa; test: Minimum inhibitory concentration (MIC) against gram negative bacteria Pseudomonas aeruginosa UI-18.; type: functional; details: Pseudomonas aeruginosa; read-out: MIC; summary of the method: as §2
[20] = tested on: Mus musculus; test: Maximum tolerance dose was measured for phototoxic skin reaction by po administration; type: functional
[21] = tested on: Streptococcus pyogenes; test: In vivo efficacy (orally) against Streptococcus pyogenes C-203 in mouse protection test; type: functional; details: Streptococcus pyogenes, po; read-out: PD50; summary of the method: as §1
[22] = tested on: Streptococcus pyogenes; test: In vivo efficacy (s.c.) against Streptococcus pyogenes C-203 in mouse protection test; type: functional; details: Streptococcus pyogenes, sc; read-out: PD50; summary of the method: as §1
[23] = tested on: Pseudomonas aeruginosa; test: In vivo efficacy (orally) against Pseudomonas aeruginosa in mouse protection test; type: functional; details: Pseudomonas aeruginosa, po; read-out: PD50; summary of the method: as §1
[24] = tested on: Pseudomonas aeruginosa; test: In vivo efficacy (s.c.) against Pseudomonas aeruginosa in mouse protection test; type: functional; details: Pseudomonas aeruginosa, sc; read-out: PD50; summary of the method: as §1

Row | SMILES | ED50 [1] [mg/kg] | MIC [2] [µg/mL] | MIC [3] [µg/mL] | ED50 [4] [mg/kg] | No. of pos rxns [5] | MIC [6] [µg/mL] | MIC [7] [µg/mL] | MIC [8] [µg/mL] | ED50 [9] [mg/kg] | PTD50 [10] [mg/kg] | MIC [11] [µg/mL] | MIC [12] [µg/mL] | MIC [13] [µg/mL] | ED50 [14] [mg/kg] | No effect dose [15] [mg/kg] | Day of first positve reaction [16] | MIC [17] [µg/mL] | MIC [18] [µg/mL] | MIC [19] [µg/mL] | MTD [20] [mg/kg] | other results
1 | CC1(CN)CCN(c2cc3c(cc2F)c(=O)c(C(=O)O)cn3C2CC2)C1 (centres undefined) | 1.7 | 0.2 (≈ 0.556 µM) | 0.025 (≈ 0.0696 µM) | 12 | 0 | 0.003 (≈ 0.00835 µM) | 0.003 (≈ 0.00835 µM) | 0.025 (≈ 0.0696 µM) | 26 | >100 | 0.05 (≈ 0.139 µM) | 0.013 (≈ 0.0362 µM) | 0.4 (≈ 1.11 µM) | 0.45 | 100 | 0 | 0.05 (≈ 0.139 µM) | 0.1 (≈ 0.278 µM) | 1.6 (≈ 4.45 µM) | 100 | 
2 | CCNCC1CCN(c2cc3c(cc2F)c(=O)c(C(=O)O)cn3C2CC2)C1 (centres undefined) | 2.4 | 0.2 (≈ 0.536 µM) | 0.2 (≈ 0.536 µM) |  | 0 | 0.2 (≈ 0.536 µM) | 0.05 (≈ 0.134 µM) | 0.05 (≈ 0.134 µM) | 35 | >100 | 0.4 (≈ 1.07 µM) | 0.013 (≈ 0.0348 µM) | 0.8 (≈ 2.14 µM) |  | 100 | 0 | 0.2 (≈ 0.536 µM) | 0.4 (≈ 1.07 µM) | 1.6 (≈ 4.28 µM) | 100 | ED50 [21]: 46 mg/kg; ED50 [22]: 4.5 mg/kg
3 | CC1(CN)CCN(c2c(F)cc3c(=O)c(C(=O)O)cn(C4CC4)c3c2C(F)(F)F)C1 (centres undefined) | 3.1 | 0.4 (≈ 0.936 µM) | 0.2 (≈ 0.468 µM) | 1.1 | 0 | 0.05 (≈ 0.117 µM) | 0.05 (≈ 0.117 µM) | 0.1 (≈ 0.234 µM) | 8.5 | >100 | 0.2 (≈ 0.468 µM) | 0.013 (≈ 0.0304 µM) | 0.8 (≈ 1.87 µM) | 0.4 | 100 | 0 | 0.2 (≈ 0.468 µM) | 0.05 (≈ 0.117 µM) | 3.1 (≈ 7.25 µM) | 100 | 
4 | NC1CCN(c2cc3c(cc2F)c(=O)c(C(=O)O)cn3C2CC2)CC1 | 3.8 | 0.8 (≈ 2.32 µM) | 0.4 (≈ 1.16 µM) |  | 0 | 0.4 (≈ 1.16 µM) | 0.4 (≈ 1.16 µM) | 0.4 (≈ 1.16 µM) | 18 | >100 | 0.4 (≈ 1.16 µM) | 0.2 (≈ 0.579 µM) | 1.6 (≈ 4.63 µM) |  | 100 | 0 | 0.8 (≈ 2.32 µM) | 1.6 (≈ 4.63 µM) | 3.1 (≈ 8.98 µM) | 100 | 
5 | CCn1cc(C(=O)O)c(=O)c2cc(F)c(N3CCN(C)CC3)cc21 [PEFLOXACIN] | 2 | 0.05 (≈ 0.15 µM) | 0.025 (≈ 0.075 µM) | > 200 | 2 | 0.8 (≈ 2.4 µM) | 0.8 (≈ 2.4 µM) | 0.1 (≈ 0.3 µM) | 3 | 265 |  | 0.1 (≈ 0.3 µM) | 0.05 (≈ 0.15 µM) | 96 | >172 | 4 | 0.8 (≈ 2.4 µM) | 0.2 (≈ 0.6 µM) | 0.4 (≈ 1.2 µM) | 300 | ED50 [23]: 38 mg/kg; ED50 [24]: 26 mg/kg; ED50 [21]: 110 mg/kg; ED50 [22]: 94 mg/kg
6 | C[C@@H]1CN(c2c(F)cc3c(=O)c(C(=O)O)cn(C4CC4)c3c2F)CCN1 | 0.2 | 0.025 (≈ 0.0688 µM) | 0.025 (≈ 0.0688 µM) |  | 1 | 0.4 (≈ 1.1 µM) | 0.2 (≈ 0.55 µM) | 0.1 (≈ 0.275 µM) | 0.7 | 43 | 0.025 (≈ 0.0688 µM) | 0.1 (≈ 0.275 µM) | 0.1 (≈ 0.275 µM) |  | <30 | 4 | 0.4 (≈ 1.1 µM) | 0.2 (≈ 0.55 µM) | 0.4 (≈ 1.1 µM) | 30 | ED50 [21]: 14 mg/kg; ED50 [22]: 7.2 mg/kg
7 | CCNCC1CCN(c2c(F)cc3c(=O)c(C(=O)O)cn(C4CC4)c3c2F)C1 (centres undefined) [PD-117558] | 1 | 0.2 (≈ 0.511 µM) | 0.05 (≈ 0.128 µM) | 3.3 | 5 | 0.025 (≈ 0.0639 µM) |  | 0.013 (≈ 0.0332 µM) | 4.2 | <30 | 0.1 (≈ 0.255 µM) | 0.006 (≈ 0.0153 µM) | 0.4 (≈ 1.02 µM) | 1.9 | 30 | 1 | 0.025 (≈ 0.0639 µM) | 0.05 (≈ 0.128 µM) | 0.4 (≈ 1.02 µM) | 30 | ED50 [23]: 59 mg/kg; ED50 [24]: 40 mg/kg; ED50 [21]: 1.8 mg/kg; ED50 [22]: 0.5 mg/kg
